From ChEMBL document CHEMBL5376013, “Design, synthesis and biological evaluation of novel morpholinopyrimidine-5-carbonitrile derivatives as dual PI3K/mTOR inhibitors” (RSC Med Chem, 2024)

Tests used:
Type in all cases: functional
Conditions in all cases: read-out: GI
SF-539 = experiment: Antitumor activity against human SF-539 cells assessed as growth inhibition at 10 uM relative to control
Method in brief: (§1)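 After drug addition, plates were incubated 48 h at 37 °C under 5% CO2. Adherent cells were fixed with cold TCA (10% final, 60 min, 4 °C) and suspension cells with 16% final TCA. Staining used 0.4% SRB in 1% acetic acid, solubilized in 10 mM trizma, read at A515. Percent growth was calculated from time-zero, control and treated absorbances.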

NCI-H522 = experiment: Antitumor activity against human NCI-H522 cells assessed as growth inhibition at 10 uM relative to control; method in brief: as §1
KM12 = experiment: Antitumor activity against human KM12 cells assessed as growth inhibition at 10 uM relative to control; method in brief: as §1
MDA-MB-435 = experiment: Antitumor activity against human MDA-MB-435 cells assessed as growth inhibition at 10 uM relative to control; method in brief: as §1
T47D = experiment: Antitumor activity against human T47D cells assessed as growth inhibition at 10 uM relative to control
Method in brief: (§2)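 Drug exposure 48 h at 37 °C, 5% CO2. Adherent cells fixed with cold TCA (10% final), suspension cells with TCA (16% final). Stained with 0.4% SRB in 1% acetic acid, dissolved in 10 mM Tris, A515. Growth relative to time-zero and untreated control.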

K562 = experiment: Antitumor activity against human K562 cells assessed as growth inhibition at 10 uM relative to control; method in brief: as §1
Hs-578T = experiment: Antitumor activity against human Hs-578T cells assessed as growth inhibition at 10 uM relative to control; method in brief: as §1
M14 = experiment: Antitumor activity against human M14 cells assessed as growth inhibition at 10 uM relative to control; method in brief: as §1
HCC 2998 = experiment: Antitumor activity against human HCC 2998 cells assessed as growth inhibition at 10 uM relative to control; method in brief: as §1
SNB-75 = experiment: Antitumor activity against human SNB-75 cells assessed as growth inhibition at 10 uM relative to control; method in brief: as §2
CCRF-CEM = experiment: Antitumor activity against human CCRF-CEM cells assessed as growth inhibition at 10 uM relative to control; method in brief: as §1
PC-3 = experiment: Antitumor activity against human PC-3 cells assessed as growth inhibition at 10 uM relative to control; method in brief: as §1
SW-620 = experiment: Antitumor activity against human SW-620 cells assessed as growth inhibition at 10 uM relative to control; method in brief: as §2
SF-295 = experiment: Antitumor activity against human SF-295 cells assessed as growth inhibition at 10 uM relative to control; method in brief: as §1
HCT-116 = experiment: Antitumor activity against human HCT-116 cells assessed as growth inhibition at 10 uM relative to control; method in brief: as §1
ACHN = experiment: Antitumor activity against human ACHN cells assessed as growth inhibition at 10 uM relative to control; method in brief: as §1
HL-60 = experiment: Antitumor activity against human HL-60 cells assessed as growth inhibition at 10 uM relative to control; method in brief: as §1
NCI-H322M = experiment: Antitumor activity against human NCI-H322M cells assessed as growth inhibition at 10 uM relative to control; method in brief: as §1
BT-549 = experiment: Antitumor activity against human BT-549 cells assessed as growth inhibition at 10 uM relative to control; method in brief: as §1
SF-268 = experiment: Antitumor activity against human SF-268 cells assessed as growth inhibition at 10 uM relative to control; method in brief: as §1
NCI-H226 = experiment: Antitumor activity against human NCI-H226 cells assessed as growth inhibition at 10 uM relative to control; method in brief: as §1
COLO 205 = experiment: Antitumor activity against human COLO 205 cells assessed as growth inhibition at 10 uM relative to control; method in brief: as §1
786-0 = experiment: Antitumor activity against human 786-0 cells assessed as growth inhibition at 10 uM relative to control; method in brief: as §1
MOLT-4 = experiment: Antitumor activity against human MOLT-4 cells assessed as growth inhibition at 10 uM relative to control; method in brief: as §1
HOP-92 = experiment: Antitumor activity against human HOP-92 cells assessed as growth inhibition at 10 uM relative to control; method in brief: as §1
SK-MEL-28 = experiment: Antitumor activity against human SK-MEL-28 cells assessed as growth inhibition at 10 uM relative to control; method in brief: as §2
LOX IMVI = experiment: Antitumor activity against human LOX IMVI cells assessed as growth inhibition at 10 uM relative to control; method in brief: as §1
HOP-62 = experiment: Antitumor activity against human HOP-62 cells assessed as growth inhibition at 10 uM relative to control; method in brief: as §1
IGROV-1 = experiment: Antitumor activity against human IGROV-1 cells assessed as growth inhibition at 10 uM relative to control; method in brief: as §1
Malme-3M = experiment: Antitumor activity against human Malme-3M cells assessed as growth inhibition at 10 uM relative to control; method in brief: as §1
OVCAR-3 = experiment: Antitumor activity against human OVCAR-3 cells assessed as growth inhibition at 10 uM relative to control; method in brief: as §1
NCI-H23 = experiment: Antitumor activity against human NCI-H23 cells assessed as growth inhibition at 10 uM relative to control; method in brief: as §1
SNB-19 = experiment: Antitumor activity against human SNB-19 cells assessed as growth inhibition at 10 uM relative to control; method in brief: as §2
DU-145 = experiment: Antitumor activity against human DU-145 cells assessed as growth inhibition at 10 uM relative to control; method in brief: as §1
SK-MEL-5 = experiment: Antitumor activity against human SK-MEL-5 cells assessed as growth inhibition at 10 uM relative to control; method in brief: as §2
UO-31 = experiment: Antitumor activity against human UO-31 cells assessed as growth inhibition at 10 uM relative to control; method in brief: as §2
OVCAR-8 = experiment: Antitumor activity against human OVCAR-8 cells assessed as growth inhibition at 10 uM relative to control; method in brief: as §1
SR = experiment: Antitumor activity against human SR cells assessed as growth inhibition at 10 uM relative to control; method in brief: as §2
U-251 = experiment: Antitumor activity against human U-251 cells assessed as growth inhibition at 10 uM relative to control; method in brief: as §2
EKVX = experiment: Antitumor activity against human EKVX cells assessed as growth inhibition at 10 uM relative to control; method in brief: as §1
NCI/ADR-RES = experiment: Antitumor activity against human NCI-ADR-RES cells assessed as growth inhibition at 10 uM relative to control; method in brief: as §1
RPMI-8226 = experiment: Antitumor activity against human RPMI-8226 cells assessed as growth inhibition at 10 uM relative to control; method in brief: as §1
RXF 393 = experiment: Antitumor activity against human RXF 393 cells assessed as growth inhibition at 10 uM relative to control; method in brief: as §1
MDA-MB-231 = experiment: Antitumor activity against human MDA-MB-231 cells assessed as growth inhibition at 10 uM relative to control; method in brief: as §1
MDA-MB-468 = experiment: Antitumor activity against human MDA-MB-468 cells assessed as growth inhibition at 10 uM relative to control; method in brief: as §1
A498 = experiment: Antitumor activity against human A498 cells assessed as growth inhibition at 10 uM relative to control; method in brief: as §1

SMILES: N#Cc1c(-c2ccc(Cl)cc2)nc(N/N=C2/C(=O)Nc3ccc(Cl)cc32)nc1N1CCOCC1
- inhibition of growth at 10 µM (SF-539): < 1%
- inhibition of growth at 10 µM (NCI-H522): < 1%
- inhibition of growth at 10 µM (KM12): < 1%
- inhibition of growth at 10 µM (MDA-MB-435): < 1%
- inhibition of growth at 10 µM (T47D): < 1%
- inhibition of growth at 10 µM (K562): < 1%
- inhibition of growth at 10 µM (Hs-578T): < 1%
- inhibition of growth at 10 µM (M14): < 1%
- inhibition of growth at 10 µM (HCC 2998): < 1%
- inhibition of growth at 10 µM (SNB-75): 31.3%
- inhibition of growth at 10 µM (CCRF-CEM): < 1%
- inhibition of growth at 10 µM (PC-3): < 1%
- inhibition of growth at 10 µM (SW-620): < 1%
- inhibition of growth at 10 µM (SF-295): < 1%
- inhibition of growth at 10 µM (HCT-116): < 1%
- inhibition of growth at 10 µM (ACHN): < 1%
- inhibition of growth at 10 µM (HL-60): < 1%
- inhibition of growth at 10 µM (NCI-H322M): < 1%
- inhibition of growth at 10 µM (BT-549): < 1%
- inhibition of growth at 10 µM (SF-268): < 1%
- inhibition of growth at 10 µM (NCI-H226): 10.5%
- inhibition of growth at 10 µM (COLO 205): 1%
- inhibition of growth at 10 µM (786-0): < 1%
- inhibition of growth at 10 µM (MOLT-4): < 1%
- inhibition of growth at 10 µM (HOP-92): 10.5%
- inhibition of growth at 10 µM (SK-MEL-28): < 1%
- inhibition of growth at 10 µM (LOX IMVI): 16.8%
- inhibition of growth at 10 µM (HOP-62): < 1%
- inhibition of growth at 10 µM (IGROV-1): < 1%
- inhibition of growth at 10 µM (Malme-3M): 11.2%
- inhibition of growth at 10 µM (OVCAR-3): < 1%
- inhibition of growth at 10 µM (NCI-H23): 15.2%
- inhibition of growth at 10 µM (SNB-19): < 1%
- inhibition of growth at 10 µM (DU-145): < 1%
- inhibition of growth at 10 µM (SK-MEL-5): < 1%
- inhibition of growth at 10 µM (UO-31): 32.5%
- inhibition of growth at 10 µM (OVCAR-8): < 1%
- inhibition of growth at 10 µM (SR): < 1%
- inhibition of growth at 10 µM (U-251): < 1%
- inhibition of growth at 10 µM (EKVX): 13.9%
- inhibition of growth at 10 µM (NCI/ADR-RES): 11.7%
- inhibition of growth at 10 µM (RPMI-8226): < 1%
- inhibition of growth at 10 µM (RXF 393): < 1%
- inhibition of growth at 10 µM (MDA-MB-231): 17.1%
- inhibition of growth at 10 µM (MDA-MB-468): < 1%
- inhibition of growth at 10 µM (A498): 26.9%

SMILES: N#Cc1c(-c2ccc(Cl)cc2)nc(N/N=C2/C(=O)Nc3ccc(Br)cc32)nc1N1CCOCC1
- inhibition of growth at 10 µM (SF-539): < 1%
- inhibition of growth at 10 µM (NCI-H522): < 1%
- inhibition of growth at 10 µM (KM12): < 1%
- inhibition of growth at 10 µM (MDA-MB-435): < 1%
- inhibition of growth at 10 µM (T47D): < 1%
- inhibition of growth at 10 µM (K562): < 1%
- inhibition of growth at 10 µM (Hs-578T): < 1%
- inhibition of growth at 10 µM (M14): < 1%
- inhibition of growth at 10 µM (HCC 2998): < 1%
- inhibition of growth at 10 µM (SNB-75): < 1%
- inhibition of growth at 10 µM (CCRF-CEM): < 1%
- inhibition of growth at 10 µM (PC-3): < 1%
- inhibition of growth at 10 µM (SW-620): < 1%
- inhibition of growth at 10 µM (SF-295): < 1%
- inhibition of growth at 10 µM (HCT-116): 16.8%
- inhibition of growth at 10 µM (ACHN): < 1%
- inhibition of growth at 10 µM (HL-60): < 1%
- inhibition of growth at 10 µM (NCI-H322M): < 1%
- inhibition of growth at 10 µM (BT-549): < 1%
- inhibition of growth at 10 µM (SF-268): < 1%
- inhibition of growth at 10 µM (NCI-H226): < 1%
- inhibition of growth at 10 µM (COLO 205): 1%
- inhibition of growth at 10 µM (786-0): < 1%
- inhibition of growth at 10 µM (MOLT-4): < 1%
- inhibition of growth at 10 µM (HOP-92): < 1%
- inhibition of growth at 10 µM (SK-MEL-28): < 1%
- inhibition of growth at 10 µM (LOX IMVI): 14.6%
- inhibition of growth at 10 µM (HOP-62): < 1%
- inhibition of growth at 10 µM (IGROV-1): < 1%
- inhibition of growth at 10 µM (Malme-3M): < 1%
- inhibition of growth at 10 µM (OVCAR-3): < 1%
- inhibition of growth at 10 µM (NCI-H23): 11.9%
- inhibition of growth at 10 µM (SNB-19): < 1%
- inhibition of growth at 10 µM (DU-145): < 1%
- inhibition of growth at 10 µM (SK-MEL-5): < 1%
- inhibition of growth at 10 µM (UO-31): 28.7%
- inhibition of growth at 10 µM (OVCAR-8): < 1%
- inhibition of growth at 10 µM (SR): < 1%
- inhibition of growth at 10 µM (U-251): 33.6%
- inhibition of growth at 10 µM (EKVX): < 1%
- inhibition of growth at 10 µM (NCI/ADR-RES): < 1%
- inhibition of growth at 10 µM (RPMI-8226): < 1%
- inhibition of growth at 10 µM (RXF 393): < 1%
- inhibition of growth at 10 µM (MDA-MB-231): 14.2%
- inhibition of growth at 10 µM (MDA-MB-468): < 1%
- inhibition of growth at 10 µM (A498): 26.3%
